Data from ChEMBL document CHEMBL1141650, “Antitumor polycyclic acridines. 20. Search for DNA quadruplex binding selectivity in a series of 8,13-dimethylquino[4,3,2-kl]acridinium salts: telomere-targeted agents” (J Med Chem, 2008).

Legend:
[1] = Growth inhibition of human NCI60 cells after 2 days; type: functional
[2] = Inhibition of telomerase by TRAP assay
[3] = Selectivity index, ratio of GI50 for human NCI60 cells to IC50 for telomerase by TRAP assay; type: functional
[4] = species on record: Homo sapiens; assay: Binding affinity to quadruplex human telomeric sequence d[AG3(TTAGGG3) by fluorescence titration method
How it was run: (§1)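 Fluorescence titration, read as ligand fluorescence quenching on DNA binding. Quadruplex was d[AG3(TTAGGG)3] and duplex ST-DNA. K came from a model fit to the titration data, and the ratio was taken as quadruplex K over duplex K.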

[5] = tested on: Salmonidae; assay: Binding affinity to salmon testis duplex genomic DNA by fluorescence titration method; how it was run: as §1
[6] = Ratio of binding constant K for G-quadruplex human telomeric sequence d[AG3(TTAGGG3) to binding constant K for salmon testis duplex genomic DNA by fluorescence titration method; how it was run: as §1
[7] = Stability of F21T DNA quadruplex sequence d[G3(T2AG3)3] assessed as thermal denaturation by FRET analysis
How it was run: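 FRET melting of F21T, d[G3(T2AG3)3] labelled with 5′ fluorescein and 3′ tamra, with compound at 1 µM. Lithium chloride buffer held sodium at 10 mM. Tm was taken where normalized fluorescence equalled 0.5, and ∆Tm as the ligand-induced change.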

[8] = species on record: Homo sapiens; assay: Binding affinity to quadruplex human telomeric sequence d[AG3(TTAGGG3) by surface plasmon resonance method
How it was run: (§2)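 SPR in 10 mM HEPES pH 7.4 with 200 mM KCl, 3 mM EDTA, 0.005% surfactant P20. Quadruplex was human telomeric d[AG3(TTAGGG)3] and duplex the alternating GC eight base pair hairpin d[(CG)8]. Equilibrium binding constants K were determined, and the ratio taken as quadruplex K over duplex K.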

[9] = Binding affinity to duplex DNA d[(CG)8] by surface plasmon resonance method; how it was run: as §2
[10] = Ratio of binding constant K for G-quadruplex human telomeric sequence d[AG3(TTAGGG3) to binding constant K for duplex DNA d[(CG)8] by surface plasmon resonance method; how it was run: as §2
[11] = tested on: Salmonidae; assay: Binding affinity to salmon testis DNA by UV titration
How it was run: (§3)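 UV absorbance titration following the bathochromic shift on duplex binding. Data were fitted to one binding mode or to two (strong Ks and weak Kw) modes.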

[12] = Binding affinity to poly[dA].poly[dT] by UV titration; how it was run: as §3
[13] = Binding affinity to poly[dA-dT]2 by UV titration; how it was run: as §3
[14] = Binding affinity to poly[dG].poly[dC] by UV titration; how it was run: as §3
[15] = Binding affinity to poly[dG-dC]2 by UV titration; how it was run: as §3
[16] = species on record: Homo sapiens; assay: Stabilization of G-quadruplex in human cmyc Pu27 DNA sequence assessed as decrease in full length product at less than 1 uM by Taq polymerase arrest assay relative to G-quadruplex arrest; parameters: scale not given: the % may be the effect or the level left
How it was run: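 Taq polymerase arrest: the quadruplex-forming sequence sat in a cassette template, and a radiolabeled primer was extended by the polymerase. Full-length (77-mer) and arrest product bands were quantified and their ratio plotted against drug concentration. IC50 was the concentration giving 50% decrease in full-length product relative to arrest products.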

[17] = tested on: Salmonidae; assay: Increase in melting temperature of salmon testis DNA

IC50 [2] [µM]	K [4]	K [5]	Ratio [6]	ΔTm [7] [°C]	SMILES	GI50 ([1]; Homo sapiens, NCI60, 48 h) [µM]	Selectivity index [3]	also measured
1.55	0.91 10^5/M	0.71 10^5/M	1.3	2.8	CN1c2ccccc2-c2c3c1cccc3c1ccccc1[n+]2C.[I-]	7.58	4.8	
					COc1cc2c3c([n+](C)c4ccccc4c3c1)-c1ccc(Cl)cc1N2C	0.75		
0.25		2.4 10^5/M		7	COS(=O)(=O)[O-].Cc1ccc2c(c1)-c1c3c(cc(C)cc3c3cc(C)ccc3[n+]1C)N2C		1.6	K [8]: 74 10^5/M; K [9]: 5.4 10^5/M; Ratio [10]: 13.7; K [11]: 8 10^6/M; K [12]: 4 10^6/M; K [13]: 4 10^5/M; K [14]: 1 10^6/M; K [15]: 1.2 10^6/M; Activity [16]: 50%
					CCCCCCCCCCCC(=O)Nc1ccc2c3cccc4c3c([n+](C)c2c1)-c1ccccc1N4C	0.54		
					Cc1cc2c3c([n+](C)c4ccc(Cl)cc4c3c1)-c1cc(Cl)ccc1N2C	4.71		
1.86					CN1c2ccccc2-c2c3c1cccc3c1ccc(N)cc1[n+]2C.[I-]	3.55	1.9	
					CCCCC(=O)Nc1ccc2c3cccc4c3c([n+](C)c2c1)-c1ccccc1N4C	1		
0.73	1.9 10^5/M	0.83 10^5/M	2.3		CN1c2ccccc2-c2c3c1cccc3c1ccc(N(C)S(=O)(=O)c3ccc(F)cc3)cc1[n+]2C.[I-]	10	14	K [8]: 48 10^5/M; K [9]: 17 10^5/M; Ratio [10]: 2.8
					CN1c2ccccc2-c2c3c1cc(/C=C/C(=O)N1CCOCC1)cc3c1cc(Cl)ccc1[n+]2C	12.3		
					CN1c2ccccc2-c2c3c1cccc3c1ccc(NC(=O)c3ccccc3)cc1[n+]2C	6.61		
0.38	3.7 10^5/M	0.63 10^5/M	5.9	10	CC(=O)Nc1ccc2c3cccc4c3c([n+](C)c2c1)-c1ccccc1N4C.[I-]		32	K [8]: 240 10^5/M; K [9]: 3.8 10^5/M; Ratio [10]: 63; Activity [16]: 50%
				0	COc1cc(NS(C)(=O)=O)ccc1Nc1c2ccccc2nc2ccccc12			
0.74				2	COS(=O)(=O)[O-].Cc1cc2c3c([n+](C)c4ccccc4c3c1)-c1ccccc1N2C	1.29	1.7	
0.33	2.7 10^5/M	0.56 10^5/M	4.8	8	Cc1cc2c3c([n+](C)c4ccc(F)cc4c3c1)-c1cc(F)ccc1N2C			Tm [17]: 10.8 °C; K [8]: 110 10^5/M; K [9]: 3.4 10^5/M; Ratio [10]: 32.3; K [11]: 2 10^5/M; K [12]: 8 10^4/M; K [13]: 6 10^5/M; K [14]: 1 10^6/M; K [15]: 6 10^6/M; Activity [16]: 50%
0.26	6.7 10^5/M	1.1 10^5/M	6	5	CN1c2ccccc2-c2c3c1cccc3c1cc(Cl)ccc1[n+]2C.[I-]	3.16	12	
	1.6 10^5/M	0.94 10^5/M	1.7	0.5	CC(=O)OCCCc1cc2c3c([n+](C)c4ccc(CCCOC(C)=O)cc4c3c1)-c1ccccc1N2C			K [8]: 2.4 10^5/M; K [9]: 1.7 10^5/M; Ratio [10]: 1.4
0.41	3.1 10^5/M	0.53 10^5/M	5.8		CC(=O)Nc1ccc2c(c1)c1cccc3c1c([n+]2C)-c1ccccc1N3C.[I-]	81.3	195	K [8]: 250 10^5/M; K [9]: 4.4 10^5/M; Ratio [10]: 57

IC50 [2] [µM]	K [4]	K [5]	Ratio [6]	ΔTm [7] [°C]	SMILES	GI50 ([1]; Homo sapiens, NCI60, 48 h) [µM]	Selectivity index [3]	also measured
					Nc1ccc2c(c1)Nc1c3ccccc3nc3cccc-2c13	1.48		
2				0	CCN1c2ccccc2-c2c3c1cc(C)cc3c1ccccc1[n+]2CC.[I-]	1.1	0.6	
					COc1cc2c3c([n+](C)c4ccccc4c3c1)-c1ccc(/C=C/C(=O)N3CCOCC3)cc1N2C (stereo in doubt; 9t)			GI50 [1]: > 100 µM
					COc1cc2c3c([n+](C)c4ccccc4c3c1)-c1ccc(/C=C/C(=O)N3CCOCC3)cc1N2C (stereo in doubt; 9r)			GI50 [1]: 43.6 µM
					CN1c2ccccc2-c2cccc3nc4ccccc4c1c23	0.32		
0.23	11 10^5/M	1.2 10^5/M	9.2		CN1c2ccccc2-c2c3c1cccc3c1ccc(NC(=O)C(C)(C)C)cc1[n+]2C.[I-]	3.3	14	
					CCOC(=O)Nc1ccc2c3cccc4c3c([n+](C)c2c1)-c1ccccc1N4C	0.66		
0.37	3.2 10^5/M	0.31 10^5/M	10.3	4.5	CN1c2ccccc2-c2c3c1cccc3c1cc(/C=C/C(=O)N3CCOCC3)ccc1[n+]2C	67.6		K [8]: 71 10^5/M; K [9]: 25 10^5/M; Ratio [10]: 2.8; Activity [16]: 50%
					c1cc2c3c(c1)-c1cccc4nc5ccccc5c(c14)N3CC2	0.06		
0.28	6.4 10^5/M	2.2 10^5/M	2.9	9	COc1cc2c3c([n+](C)c4ccc(Cl)cc4c3c1)-c1ccccc1N2C.[I-]	0.74	2.6	
0.31	6 10^5/M	0.7 10^5/M	8.6		CN1c2ccccc2-c2c3c1cccc3c1ccc(NC(=O)C(F)(F)F)cc1[n+]2C.[I-]	2.2	7	K [8]: 130 10^5/M; K [9]: 3.8 10^5/M; Ratio [10]: 34.2
					CNc1ccc2c3cccc4c3c([n+](C)c2c1)-c1ccccc1N4C	0.46		
				3.8	CN(C)c1ccc2c3cccc4c3c([n+](C)c2c1)-c1ccccc1N4C	0.28		
0.21	10 10^5/M	0.68 10^5/M	14.7		COC(=O)CCCCC(=O)Nc1ccc2c3cccc4c3c([n+](C)c2c1)-c1ccccc1N4C.[I-]	6.02	27	
					COC(=O)/C=C/c1ccc2c(c1)N(C)c1cc(OC)cc3c1c-2[n+](C)c1ccccc31	4.57		
					c1ccc2c(c1)Nc1cccc3cc4[n+](c-2c13)CCC4	0.09		
